TRPC4 potent = positive allosteric modulators of TRPC4, primary screen, cell-based, mouse TRPC4beta, HEK293 mu-opioid, Fluo-4 calcium; Short transient receptor potential channel 4 (Mus musculus), Q9QUQ5; DAMGO EC20, Fluo-4 Ca2+ flux; stronger effect = higher value; B-score at 10 µM; 0.42% of 310,000 active; AID 2227, 2009;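 active means B-score of calcium response area above 5 SD of library B-scores, with initial fluorescence ratio within 5 SD of library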
Target sequence (Q9QUQ5 whole entry, looked up): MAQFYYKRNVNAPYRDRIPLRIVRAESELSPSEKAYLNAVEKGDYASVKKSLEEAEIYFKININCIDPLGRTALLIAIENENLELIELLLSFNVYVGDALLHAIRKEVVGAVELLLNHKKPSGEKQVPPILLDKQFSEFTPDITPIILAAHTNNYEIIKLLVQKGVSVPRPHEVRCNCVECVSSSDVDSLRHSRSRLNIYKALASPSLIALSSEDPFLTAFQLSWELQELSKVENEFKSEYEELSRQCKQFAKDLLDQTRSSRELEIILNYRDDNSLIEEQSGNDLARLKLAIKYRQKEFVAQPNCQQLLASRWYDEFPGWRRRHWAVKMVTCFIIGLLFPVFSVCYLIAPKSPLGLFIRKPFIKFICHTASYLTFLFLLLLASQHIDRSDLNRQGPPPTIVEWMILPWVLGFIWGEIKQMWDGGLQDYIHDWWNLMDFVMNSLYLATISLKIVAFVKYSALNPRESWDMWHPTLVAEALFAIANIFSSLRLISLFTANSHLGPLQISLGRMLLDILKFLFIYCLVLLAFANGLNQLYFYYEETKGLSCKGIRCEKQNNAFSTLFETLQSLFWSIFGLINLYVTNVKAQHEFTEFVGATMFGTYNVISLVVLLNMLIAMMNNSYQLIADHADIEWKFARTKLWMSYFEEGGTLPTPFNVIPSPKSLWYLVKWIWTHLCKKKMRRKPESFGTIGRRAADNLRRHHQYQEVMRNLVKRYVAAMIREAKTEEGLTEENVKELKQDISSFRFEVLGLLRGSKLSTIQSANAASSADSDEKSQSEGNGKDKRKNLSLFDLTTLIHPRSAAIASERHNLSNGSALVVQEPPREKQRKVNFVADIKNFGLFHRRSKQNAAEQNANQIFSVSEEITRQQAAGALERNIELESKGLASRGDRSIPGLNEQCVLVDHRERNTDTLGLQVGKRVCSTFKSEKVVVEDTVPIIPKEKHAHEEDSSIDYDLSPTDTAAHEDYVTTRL
TRPC4 inh = inhibitors of mouse TRPC4 channel, primary screen, Fluo4 calcium, HEK293 TRPC4beta/mu-opioid cells; Short transient receptor potential channel 4 (Mus musculus), Q9QUQ5; DAMGO-evoked Fluo4 calcium flux; stronger effect = lower value; B-score at 10 µM; 0.39% of 300,000 active; AID 2247, 2010;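 active means B-score over 3 SD under the library average, no early fluorescence shift, positive overall ratio signal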
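Assay system: HEK293 cells with stable TRPC4beta plus mu-opioid receptor expression. Dosing: single dose. Measured by: Fluo4 Ca2+ flux fluorescence. Also added: DAMGO in two steps, submaximal then maximal. Read-out: B score from integrated Fluo4 fluorescence ratio.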
TRPC4 act = activators of mouse TRPC4 channel, primary screen, Fluo4 calcium, HEK293 TRPC4beta/mu-opioid cells | B-score at 10 µM | Fluo4 calcium fluorescence; stronger effect = higher value | 0.49% of 310,000 active;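 active means B-score above 5 SD of library B-scores, and initial fluorescence ratio not above library mean plus 5 SD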;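 further: positive B-score marks a calcium rise read as TRPC4 activation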
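system = HEK293 cells stably co-expressing mouse TRPC4beta and mu-opioid receptor | schedule = Fluo4 dye loading 45 min at room temperature, 110 s recording | measure = B-scored integrated calcium fluorescence ratio | signal = Fluo4 calcium-sensitive dye fluorescence, kinetic, 1 Hz baseline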
TRPC6 act = mouse TRPC6 channel activators, primary screen, cell-based, HEK293, membrane potential dye | 0.13% of 310,000 active | Short transient receptor potential channel 6 (Mus musculus), Q61143 | B-score at 10 µM | HEK293-TRPC6 membrane potential dye fluorescence; stronger effect = higher value;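 active means B-score of the integrated fluorescence ratio above library mean plus 3 SD, and starting fluorescence ratio within library mean plus 5 SD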;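 further: higher score means more depolarization so channel activation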
TRPC6 inh = mouse TRPC6 channel inhibitors, primary screen, cell-based, HEK293, membrane potential dye; Short transient receptor potential channel 6 (Mus musculus), Q61143; ACh-evoked depolarization; stronger effect = lower value; B-score at 10 µM; 1.1% of 310,000 active;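 active means B-score under library mean minus 3 SD, initial fluorescence not abnormally high, positive integrated signal ratio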;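 further: B-score derived from integrated fluorescence ratio over the kinetic read; more negative B-score means stronger inhibition of depolarization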
TRPC4 spec 2 = second check of whether TRPC6 inhibitors also affect mouse TRPC4; inhibition, % at 10 µM; AID 2776; shares compounds with TRPC6 inh; HEK293 TRPC4/MOR, membrane potential dye fluorescence; channel activated by saturating DAMGO dose; 42% of 920 active;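 active means compounds whose fluorescence signal differed from control wells by over 3 SD, either direction, in both duplicate plates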
TRPC4 spec = mouse TRPC4 modulation by TRPC6 hits, confirmation, selectivity assay for TRPC6 inhibitor project, cell-based, HEK293 TRPC4/mu-opioid, membrane potential dye; shares compounds with TRPC6 inh; membrane potential fluorescence; activity change, negative = inhibition, % at 10 µM; 61% of 920 active; AID 2777, 2010;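 active means rise or fall in signal beyond 3 SD of buffer-only wells in both replicate plates, either sign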;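 further: integrated kinetic ratio of fluorescence range over baseline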
HEK293 MPD ctr 2-1 = nonspecific membrane potential effects, parental HEK293, confirmation, counter-screen for TRPC6 inhibitor project, cell-based, second counter screen; shares compounds with TRPC6 inh; parental HEK293 membrane potential dye fluorescence; maximal acetylcholine challenge after compound addition; signal change vs control, % at 10 µM; 31% of 920 active; AID 2779, 2010;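 active means membrane potential signal moving either way by over 3 SD of the maximum-effect control, in both duplicate plates, meaning non-specific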
HEK293 MPD ctr-1 = membrane potential modulation in parental HEK293, confirmation, counter-screen for TRPC6 inhibitor project, cell-based; shares compounds with TRPC6 inh; parental HEK293 membrane potential dye fluorescence; membrane potential signal change, % at 10 µM; 60% of 920 active;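 active means membrane potential signal shifting up or down by more than 3 SD of buffer-only wells, on both duplicate plates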
HEK293 MPD ctr-2 = parental HEK293 membrane potential modulation, confirmation, counter-screen for TRPC6 modulator project, cell-based; shares compounds with TRPC6 inh; membrane potential dye fluorescence; membrane potential signal change, % at 10 µM; 51% of 2,400 active;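 active means membrane potential signal moves up or down beyond 5 SD from buffer-only wells, on both duplicate plates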
HEK293 MPD ctr 2-2 = second counter-screen for TRPC6 modulators: effect in parental HEK293 cells | shares compounds with TRPC6 inh | membrane potential dye fluorescence; after compound, maximal acetylcholine stimulation | inhibition, % at 10 µM | 14% of 2,400 active;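 active means membrane potential signal drops by more than 5 SD from the mean control signal, in both duplicate plates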
TRPC4/MOR mod = TRPC4 modulation by TRPC6 hit compounds, confirmation, selectivity assay for TRPC6 modulator project, cell-based, HEK293 TRPC4/mu-opioid, membrane potential dye, mouse | shares compounds with TRPC6 inh | membrane potential fluorescence | percent change from control (negative = decrease, positive = increase), % at 10 µM | 69% of 2,400 active | AID 488927, 2010;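 active means membrane potential signal moved up or down beyond 5 SD of buffer control wells, in both duplicate plates, actives on both sides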
TRPC4 ctr inh 2 = second check of whether TRPC6 modulators also affect mouse TRPC4; 55% of 2,400 active; inhibition, % at 10 µM; AID 488928; HEK293 TRPC4/mu-opioid, membrane potential dye fluorescence; stimulated with maximal-effect DAMGO; shares compounds with TRPC6 inh;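 active means drop in membrane potential signal beyond 5 SD of the control wells in both duplicate plates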;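 further: TRPC4 counter screen for TRPC6 hits run under conditions tuned for TRPC6 not TRPC4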
TRPC6 block conf = mouse TRPC6 channel inhibitors, confirmation, HEK293 cells, membrane potential dye, duplicate; inhibition, % at 10 µM; ACh-evoked depolarization; shares compounds with TRPC6 inh; 43% of 3,300 active;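 active means fluorescence ratio falls more than 5 SD below the full-stimulation control mean, in both duplicate runs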;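 further: integrated fluorescence ratio of peak minus minimum over baseline after agonist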
TRPC6 act conf = mouse TRPC6 channel activators, confirmation, HEK293 cells, membrane potential dye, duplicate; shares compounds with TRPC6 inh; HEK293-TRPC6 membrane potential dye fluorescence, FDSS; activation, % at 10 µM; 11% of 2,800 active; AID 488961, 2010;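 active means ratio signal rise beyond 5 SD above unstimulated control wells' mean, seen in both duplicate runs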
A number is an active result; . = inactive; / = no result shown; + = active, no number. This is a sample that favours compounds with a hit; in the whole collection about 2.3% have one here.

SMILES	TRPC4 potent	TRPC4 inh	TRPC4 act	TRPC6 act	TRPC6 inh	HEK293 MPD ctr-2	HEK293 MPD ctr 2-2	TRPC4/MOR mod	TRPC4 ctr inh 2	TRPC6 block conf	TRPC6 act conf	others
COc1ccc(S(=O)(=O)N2CCN(C(=O)CN3C(=O)NC(C)(c4ccc5ccccc5c4)C3=O)CC2)cc1 (stereo not given)	.	.	.	.	.	/	/	/	/	/	/
OC(COC(c1ccccc1)c1ccccc1)CN1CCN(c2cccc(Cl)c2)CC1 (stereo not given)	.	.	.	.	.	/	/	/	/	/	/
CC(C)=CCCC(C)CN1CCC(n2nccc2NC(=O)c2ccc3c(c2)OCO3)CC1 (stereo not given)	.	.	.	.	-7.3	/	/	/	/	56%	.	TRPC4 spec 2=36%;TRPC4 spec=6.8%;HEK293 MPD ctr 2-1=268%;HEK293 MPD ctr-1=10%
CCOc1ccc(N(C(=O)CNC(=O)c2ccco2)C(C(=O)NC2CCCC2)c2cccnc2)cc1 (stereo not given)	.	.	.	.	.	/	/	/	/	/	/
O=C(CCc1c[nH]c2ccccc12)OCc1cccc([N+](=O)[O-])c1	.	.	.	.	.	/	/	/	/	/	/
O=C(Cn1[nH]c(=O)c2ccccc2c1=O)OCC(=O)N1CCc2ccccc2C1	.	.	.	.	-7.3	/	/	/	/	.	/	TRPC4 spec 2=.;TRPC4 spec=7.2%;HEK293 MPD ctr 2-1=.;HEK293 MPD ctr-1=4.2%
CCOC(=O)N1CCN(C(=O)Cn2nc(-c3ccc(Cl)cc3)ccc2=O)CC1	.	.	.	.	-6.8	/	/	/	/	56.8%	/	TRPC4 spec 2=.;TRPC4 spec=0.5%;HEK293 MPD ctr 2-1=.;HEK293 MPD ctr-1=2.3%
O=S(=O)(Nc1nc2ccccc2[nH]1)c1ccc(Cl)cc1	.	.	.	.	-8.7	/	/	/	/	52%	.	TRPC4 spec 2=.;TRPC4 spec=.;HEK293 MPD ctr 2-1=.;HEK293 MPD ctr-1=.
CCCc1cc(=O)oc2c(C)c(O[C@@H]3O[C@H](CO)[C@@H](O)[C@H](O)[C@H]3O)ccc12	.	.	.	.	.	/	/	/	/	/	/
CCCCC(=O)c1c(O)c2ccccc2oc1=O	.	.	.	.	.	/	/	/	/	/	/
CC1=CC2=NC(=O)/C(=C/c3coc4ccc(Cl)cc4c3=O)C(=N)N2O1	.	.	.	52	.	+	+	287%	101%	/	457%
Cc1ccc(N=Cc2c(O)n(C)c(=O)n(C)c2=O)nc1	.	.	.	.	-5.6	.	.	-15%	.	.	.
CCCn1c(N2CCN(C(=O)Nc3ccccc3)CC2)nc2ccccc21	.	.	.	.	.	/	/	/	/	/	/
NC1=NC2(CCCCC2)n2c(nc3ccccc32)N1	.	.	.	.	.	/	/	/	/	/	/
O=C(CNC1CCCC1)Nc1ccc(N2CCCCCC2)cc1	.	.	.	.	-5.35	.	.	-13.0%	65.5%	66.0%	.
CNCc1c(OCc2ccccc2F)ccc2ccccc12	.	.	.	.	.	/	/	/	/	/	/
CCCCn1c(N)c(N(CCOC)C(=O)c2ccc(C)c(S(=O)(=O)N3CCCCC3)c2)c(=O)[nH]c1=O	.	.	.	.	-5.8	.	.	.	.	.	.
CC(=O)c1ccc(Nc2cc(C)nc3c(C)cccc23)cc1	.	.	.	.	-5.7	-82%	64%	-22%	54%	.	.
COc1ccc(N/C(N)=N/c2nc(C)cc(C)n2)c(OC)c1	.	.	.	.	-5.1	-86%	.	-12%	.	.	.
CC1CCN(C2=C(NS(=O)(=O)c3ccccc3)C(=O)c3ccccc3C2=O)CC1	.	.	.	.	-7.69	.	.	-27.0%	82.0%	.	.
N=c1c(C(=O)NCc2ccc3c(c2)OCO3)cc2c(=O)n3ccccc3nc2n1Cc1cccnc1	.	.	.	.	.	/	/	/	/	/	/
CCN(CC(=O)Nc1ccc2c(c1)OCCO2)C(=O)c1ccc(C(F)(F)F)cc1	.	.	.	.	.	/	/	/	/	/	/
O=S(=O)(Nc1nc2ccccc2nc1Nc1ccc(N2CCOCC2)cc1)c1cc(Cl)ccc1Cl	.	.	.	.	-6.7	/	/	/	/	.	.	TRPC4 spec 2=78%;TRPC4 spec=-10%;HEK293 MPD ctr 2-1=.;HEK293 MPD ctr-1=-241%
COc1ccc(C(=O)N2CCCC2(C#N)c2ccccc2)cc1[N+](=O)[O-] (stereo not given)	.	.	.	.	-7.6	/	/	/	/	.	.	TRPC4 spec 2=.;TRPC4 spec=0.7%;HEK293 MPD ctr 2-1=.;HEK293 MPD ctr-1=.
Cc1ccccc1NC(=O)CN1CCN(C)CC1	.	.	.	.	.	/	/	/	/	/	/
CN(C)CCN(CC1CCCN(Cc2ccccc2F)C1)C(=O)c1ccc(Cl)cc1 (stereo not given)	.	.	.	.	.	/	/	/	/	/	/
COc1ccc(-c2nc(SCC(=O)NC3CCCCC3)n[nH]2)cc1	.	.	.	.	.	/	/	/	/	/	/
O=c1nc(-c2ccccc2)cc(-c2ccccc2)[nH]1	.	.	.	.	.	/	/	/	/	/	/
O=S(=O)(c1cccc2cccnc12)N1CCCCC1	.	.	.	.	.	/	/	/	/	/	/

Compound activity as filed in PubChem BioAssay.
